Converted amounts (≈) assume the structure as drawn.
Legend:
[1] = system: Mycobacterium tuberculosis; assay: Activity against Mycobacterium tuberculosis H37Rv; assay type: functional
Mus musculus = assay: Maximum concentration in female C57BL/6 mice administered with 300 mg/kg, po; assay type: ADME, organism-based; parameters: dose 300 mg/kg, route oral; conditions: in vivo
Summary of the method: (§1)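 8–10 week old female C57BL/6 mice given one oral gavage dose, generally 300 mg/kg, below the maximum tolerated dose; HCl salts where possible. Tail-vein bleeds were taken from 3 mice at 20 min, 2, 4 and 8 h, and the serum was collected. Tmax and half-life were read off the concentration–time curve.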

[2] = Oral bioavailability in female C57BL/6 mice administered with 300 mg/kg, po; assay type: ADME, organism-based; conditions: C57BL/6, mouse, in vivo
Summary of the method: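 Graded Low (BF 1–20), Medium (21–80) or High (>80). Serum was serially diluted with naive mouse serum and added to H37Rv at 10^4 CFU/well, then incubated at 35 °C. Wells scored positive if OD600 was <50% of the untreated control.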

[3] = system: Mycobacterium tuberculosis; assay: Viable number of Mycobacterium tuberculosis colonies in lungs of infected mice after 9 days of administration of 300 mg/kg; assay type: functional, Lung
Summary of the method: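 GKO mice infected by low-dose aerosol delivering ~50 bacilli to the lungs. Treatment began 18 days post-infection: 9 daily doses at 300 mg/kg. At day 27 post-infection, lung homogenates were serially diluted onto 7H11 agar and incubated at 37 °C in ambient air for 4 weeks. Result given as Log10 CFU ± SEM and Log10 reduction versus untreated controls.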

[4] = Half life in female C57BL/6 mice administered with 300 mg/kg, po; assay type: ADME, organism-based; parameters: dose 300 mg/kg, route oral; conditions: C57BL/6, mouse, in vivo; summary of the method: as §1
[5] = Tmax in female C57BL/6 mice administered with 300 mg/kg, po; assay type: ADME, organism-based; parameters: dose 300 mg/kg, route oral; conditions: C57BL/6, mouse, in vivo
Summary of the method: as §1, with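 “collected. […]” for “collected.”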

| SMILES | MIC50 [1] [µg/mL] | also measured |
| --- | --- | --- |
| O=C(Nc1cccc(N2CCN(Cc3ccccc3)CC2)c1)c1ccc([N+](=O)[O-])o1 | 12.5 (≈ 30.8 µM) | – |
| CN1CCN(c2ccc(CNC(=O)c3ccc([N+](=O)[O-])o3)cc2)CC1 | 0.2 (≈ 0.581 µM) | – |
| O=C(NCc1ccc(N2CCOCC2)cc1)c1ccc([N+](=O)[O-])o1 | 0.2 (≈ 0.604 µM) | Cmax (Mus musculus): 3000 ng/mL; bioavailability [2]: 21% |
| O=C(Nc1cccc(N2CCC(Cc3ccccc3)CC2)c1)c1ccc([N+](=O)[O-])o1 | 12.5 (≈ 30.8 µM) | – |
| O=C(NCc1ccc(N2CCN(Cc3ccccc3)CC2)cc1)c1ccc([N+](=O)[O-])o1 | 0.0125 (≈ 0.0297 µM) | Log10 cfu [3]: 7.92 |
| O=C(NCc1cccc(N2CCN(Cc3ccccc3)CC2)c1)c1ccc([N+](=O)[O-])o1 | 0.1 (≈ 0.238 µM) | – |
| CN1CCN(c2cccc(NC(=O)c3ccc([N+](=O)[O-])o3)c2)CC1 | 12.5 (≈ 37.8 µM) | – |
| CN(C)c1ccc(CNC(=O)c2ccc([N+](=O)[O-])o2)cc1 | 0.1 (≈ 0.346 µM) | Log10 cfu [3]: 7.46 |
| O=C(Nc1ccc(N2CCC(Cc3ccccc3)CC2)cc1)c1ccc([N+](=O)[O-])o1 | 3.13 (≈ 7.72 µM) | – |
| CN1CCN(c2cccc(CNC(=O)c3ccc([N+](=O)[O-])o3)c2)CC1 | 3.12 (≈ 9.07 µM) | – |
| CN1CCN(c2ccc(NC(=O)c3ccc([N+](=O)[O-])o3)cc2)CC1 | 12.5 (≈ 37.8 µM) | – |
| O=C(Nc1ccc(N2CCN(c3ccccn3)CC2)cc1)c1ccc([N+](=O)[O-])o1 | 0.4 (≈ 1.02 µM) | – |
| O=C(Nc1ccc(N2CCN(Cc3ccccc3)CC2)cc1)c1ccc([N+](=O)[O-])o1 | 0.8 (≈ 1.97 µM) | – |
| O=C(NCc1ccc(N2CCC(Cc3ccccc3)CC2)c(F)c1)c1ccc([N+](=O)[O-])o1 | 0.2 (≈ 0.457 µM) | – |
| O=C(NCc1ccc(N2CCSCC2)cc1)c1ccc([N+](=O)[O-])o1 | 0.1 (≈ 0.288 µM) | Cmax (Mus musculus): 820 ng/mL; bioavailability [2]: 1%; Log10 cfu [3]: 7.53 |
| CN1CCN(/N=C\c2ccc(CNC(=O)c3ccc([N+](=O)[O-])o3)cc2)CC1 | 0.4 (≈ 1.08 µM) | – |
| O=C(NCc1ccc(N2CCS(=O)(=O)CC2)cc1)c1ccc([N+](=O)[O-])o1 | 12.2 (≈ 32.3 µM) | – |

| SMILES | MIC50 [1] [µg/mL] | also measured |
| --- | --- | --- |
| O=C(NCc1ccc(N2CC[S+]([O-])CC2)cc1)c1ccc([N+](=O)[O-])o1 | 3.13 (≈ 8.61 µM) | – |
| O=C(NCc1ccc(N2CCSCC2)c(F)c1)c1ccc([N+](=O)[O-])o1 | 0.8 (≈ 2.19 µM) | – |
| CN1CCN(c2ccc(CNC(=O)c3ccc([N+](=O)[O-])o3)cc2F)CC1 | 0.8 (≈ 2.21 µM) | – |
| O=C(Nc1cccc(N2CCN(c3ccccn3)CC2)c1)c1ccc([N+](=O)[O-])o1 | 3.13 (≈ 7.96 µM) | – |
| O=C(NCc1ccc(N2CCC(Cc3ccccc3)CC2)cc1)c1ccc([N+](=O)[O-])o1 | 0.8 (≈ 1.91 µM) | – |
| O=C(Nc1cccc(N2CCOCC2)c1)c1ccc([N+](=O)[O-])o1 | 3.13 (≈ 9.86 µM) | – |
| O=C(Nc1ccc(N2CCOCC2)cc1)c1ccc([N+](=O)[O-])o1 | 3.13 (≈ 9.86 µM) | – |
| O=C(NCc1cccc(N2CCC(Cc3ccccc3)CC2)c1)c1ccc([N+](=O)[O-])o1 | 1.56 (≈ 3.72 µM) | – |
| O=C(NCc1ccc(N2CCN(CC3CC3)CC2)cc1)c1ccc([N+](=O)[O-])o1 | 0.05 (≈ 0.13 µM) | – |
| O=C(NCc1ccc(N2CCN(Cc3ccccc3)CC2)c(F)c1)c1ccc([N+](=O)[O-])o1 | 0.025 (≈ 0.057 µM) | Cmax (Mus musculus): 1640 ng/mL; bioavailability [2]: 21%; Log10 cfu [3]: 7.65 |
| O=C(NCc1ccc(N2CCOCC2)c(F)c1)c1ccc([N+](=O)[O-])o1 | 0.4 (≈ 1.15 µM) | – |
| Cl.O=C(NCc1cccc(N2CCN(Cc3ccccc3)CC2)c1)c1ccc([N+](=O)[O-])o1 | – | half-life [4]: 78 min; Cmax (Mus musculus): 1640 ng/mL; bioavailability [2]: 21%; Tmax [5]: 30 min |
| CN1CCN(c2ccc(CNC(=O)c3ccc([N+](=O)[O-])o3)cc2F)CC1.Cl | – | Tmax [5]: 30 min |
| CN(C)c1ccc(CNC(=O)c2ccc([N+](=O)[O-])o2)cc1.Cl | – | Tmax [5]: 30 min |
| Cl.O=C(NCc1ccc(N2CCN(Cc3ccccc3)CC2)cc1)c1ccc([N+](=O)[O-])o1 | – | half-life [4]: 66 min; Cmax (Mus musculus): 2240 ng/mL; bioavailability [2]: > 80%; Tmax [5]: 30 min |
| Cl.O=C(NCc1ccc(N2CCN(CC3CC3)CC2)cc1)c1ccc([N+](=O)[O-])o1 | – | Tmax [5]: 30 min |
| NNC(=O)c1ccncc1 [ISONIAZID] | – | Cmax (Mus musculus): > 38400 ng/mL; bioavailability [2]: > 80%; Log10 cfu [3]: 3.88 |

Reference: ChEMBL document CHEMBL1140435, “Synthesis and evaluation of cyclic secondary amine substituted phenyl and benzyl nitrofuranyl amides as novel antituberculosis agents” (J Med Chem, 2005)
